# Laboratory results: the RNAGym collection of RNA variant scans (doi:10.1126/science.aae0568)
# Fewer inactive variants are shown than the library holds.
# B1: tRNA (parent)
# chain: GUUCCGUUGGCGUAAUGGUAACGCGUCUCCCUCCUAAGGAGAAGACUGCGGGUUCGAGUCCCGUACGGAACG
# Variants of: B1
# Assay: yeast fitness relative to wild type (ratio to wild type); higher = fitter; tRNA-Arg(CCU), competitive growth, 37 C, YPD
# In short: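 Gene amplicons from the start population and from each of six end populations were read by 100-nucleotide paired-end sequencing. Those end populations came from pooled Saccharomyces cerevisiae strains carrying tRNA-Arg(CCU) gene variants at the native locus, competed in YPD at 37°C for 24 hours. Fitness relative to wild type was worked out from changes in genotype frequencies. Genotypes needed ≥ 100 starting reads, and estimates < 0.5 were set to 0.5.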
row,Variant,yeast fitness
1,GUCUCGUUGGCGUAAUGGUAACGCGUCUCCCUCCUAAGGAGAAGACUGCGGGUUCGAGUCCCGUACGGUUCG,≤ 0.5
2,GUUACGUUAGCGUAAUGGUAACGCGUCUCCCUCCUAAGGAGAACACUGCGAGUUCGACACCCGUACGGAACG,≤ 0.5
3,GUUCGGUUGGCGUAAUGGUAACGCGUCUCCCUCCUAAGGAGAAGACCGCGGGUUCGAGACCCGUACGGAACG,≤ 0.5
4,GUCCCGUUGGCGCAAUGGUAACGUGUCUCCCUCCUAAGGAGAAGACUGCGGAUUCAAGUCCCGUACGGAACG,≤ 0.5
5,GUUCCGUUGGCGUAAUGGUAGAGCGUCUCCCUCCUAAGGAGAAGACUGCGGGUUCGAGUCCCGUACGGAACG,0.834
6,GUUCCGCUGGCGUAAUGGUAACGCGUAUCCCUCCUAAGGAGAAGACUGCGGGUUCGAGUCCCGUAAGGAACG,≤ 0.5
7,GUUCCGUUGGCGUAAUGGUACCGCGUCUCCCUACUAAGGAGAAGACUGCGGGUUCGAGUCUCGUACGGAACG,≤ 0.5
8,GUACAGUUGGCGUAAUGGUAACGCGUCUACCUCCUAAGGAGAAGACUGCGGGUUCGAGUCCCGUACGAAACG,≤ 0.5
9,GUUCCGUUGGCGUAAUGGUAACGCGUCUCCCUCCUAAGGAGAGGUCCGCGGGUUCGAGUCCCAUACGGAACG,≤ 0.5
10,GUUCCGCUGGCGUACUGGUAACGCAUCUCCCUCCUAAAGAGAAGGCUGCGGAUUCGAGUCGCGUACGGAACG,≤ 0.5
11,GGUCCGUUGGCGUAAUGGUAACGCGUCUCCCUCCUAAGGAGAAGACUGCGGGUUCGAGCCCCGUACGGAACG,0.848
12,GUUCCGUUGGCGUAACGGUAACGCGUCUCCCUCCUAAGGAGAAGACUGCGGGUUCGAGUCCCGUACAGAACG,0.891
13,GUUCUGUUGGCGUAAUGGUCACGCGUCUCCCUCCUAAGGAGAACACUGCGGGUUCGAGUCCCGUACGGAACG,0.573
14,GUUCCGUUGGCGUAAUGGUAACGCGUCACCCUCCUAAGGAGAAGGCUGCGGGUUCGAGUCCCGUAUGGAACG,0.538
15,GUUGCGUUGGCGUAAUGGUCACGCGUCUCCCUCCUAAGGAGAAGACUGCGGGUUCGAGUCCCGUACGGAACG,0.8
16,GUUCCGUUACCGUAAUGGAAACGCGUCUCCCUCCUAAGGAGAAGACUGCGGGUUCGAGUCCCGUACGGAACG,≤ 0.5
17,GUUCCAUUGGCGUAAUGGUAACGCGUCUGCCUCCUAUGGAGAAGACUGCGGGUUCCAGUCCCGUACCGAACG,≤ 0.5
18,GUUCCGUUGGCGUAAUCGUAACGCGUCUCCCUCCUAAGAAGAAGACUGCGGGUUCGAGUCCCGUACGGAACG,0.665
19,GUUCCGUUGGCGUAAUGGUAACGCGUCUCCCUCCUAAGGAGAGGACUGCGGGUUCGAGUCCUGUACGGAACG,0.877

row,Variant,yeast fitness
1,GUUCCGUUGCCCUAAUGGUAACGCGUCUCCCUCCUAAGGAGAAGAAUGCGGGUUCGAGUCCCGUACGGAACG,≤ 0.5
2,GUUCCGUUGGCGUAAUGGUAACGCGUCUCCCUCCUAUGGAGAAGACUGCGGGUUCGAGUCCUGUAGGGAACG,≤ 0.5
3,GAUCCGGUGGCGUAAUGGUAACGCGUUUCCCUCCUAAGCAGAAGACUGCGGGUUCGAGUACCGUACGGAACG,≤ 0.5
4,GUUCCGUUGGCGUAAUGGUAACGCGUCUGGCUCCUAAGGAGAAGACUGAGGGUUCCAGUCUCGUACGGCACG,0.717
5,GUUCCGUUGGCGUAAUGAUAACGCGUCUCCCUCCUAAGGAGAAGACUGCGGGUUCGCGUCCCGUACGGAACG,0.626
6,GUUCCGUUGCCGUAAUGGUACCGCGCCUCCAUCCUAAGGAGUAGACUGCGGGUUCGAGUCCCGUACGGAACG,≤ 0.5
7,GUUCGGUUGGCGUAAUGGUAACGCGUCUCCCUCCUAAGGAGAAGACUGUGGGUUCGAGUCCCGUACGGAACG,0.815
8,GUUCCGUUGGCGUAUUGGUAACGCGCCUCCCUCCUAAGGAGAAGACUGCGGGUUCGAGUCCCGUACGGAACG,0.81
9,GUUCCGUUGGCGUAAUGGUAACGCAUCUCCCUCCUAAGGAGGAGACUGCGGGUUCGAGCCCCGUACGGAACG,≤ 0.5
10,GUCCCGUUGACGUAAUGGUAACGCGUCUCCCUCCUAAGGAGAAGACUGCGGGUCCCAAUCCCGUACGGAACG,0.553
11,GUUCCGUUCGCGUAAUGGUUACGCGUGUCCCUCCUAAGGAGAAGACUGUGGGUUCGAGUCCCGUACGGAACG,0.55
12,GUUCCGUUGGCGUAAUGGUAACGCGUCUCCCUCCUAAGGAGAAGACUGCGGGUUCGAGUCCUGUCCGGAACG,0.914
13,GUUCCGUUGGCGUAAUAGUAACGCGUCUCCCUCCUAAGGAGAGGACUGCGGGUUCGAGUCCCGUACGGAACG,0.735
14,GUUCCCUUGGCGUAAUGGUAACGCGUCUCCCUCCUAAGGAGUAGACUGCGGGUUCGAGUCCCGUACAGAACG,≤ 0.5
15,GUUCCGUUGGCGUAAUGGGAACGCGUCUCCCUCCUAAGGAGAAGACCGCGGGUUCGAGUCCCGUACGGAACG,0.972
16,GUUCCGUUGGCGUAUUGCUAACGCGUCUGCCUCCUAAGGAGAAGACUGCGGGUUCGAGUCCCGAACGGCACG,0.598
17,GUUCCGUUGGCGUAAUGGUAUCGCGUCUCGCUCCUAAGGAGAAGACUGCGGGUUCGAGUCCCGUACGGAACG,0.54
18,GUUCCGUUGGCGUAAUGGUAACGCGUCUCCCUCUUAAGGAGAACCCUGCGGGUUCGAGUCCCGUAAGGAACG,0.591
19,GUUCCGUUGGAGUAAUGGUAACGCGUGUCCCUCCUAAGGAGAAGACUGCGGGUUCGAGACCCGUACGGAACG,≤ 0.5
